Measurements: publication PMC10864842 (Saudi Pharmaceutical Journal : SPJ, 2024)
Several values for one entry are separate records, joined by “and”; a condition that tells them apart may be missing. Identical values can stand only once. Like-named read-outs stand apart in the source and are kept apart here.

Tests used:
[1] = test system: MDA-MB-231 breast cancer cells; assay: MTT assay on MDA-MB-231 cells; type: cell-based; conditions: Homo sapiens
Procedure, shortened: (§1)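 Cells kept in DMEM with 10% (v/v) FBS and 1% (v/v) streptomycin/penicillin at 37 °C and 5% CO2. About 10^4 cells/ml were seeded and grown for 24 h. Test compounds in DMSO were added at 6.25, 12.5, 25, 50 and 100 µg/ml for 24 and 48 h. Medium was replaced with 5 mg/mL MTT for 3–4 h. Formazan was dissolved in acidified isopropanol and read at 630 nm. Viability is expressed as % of untreated cells.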

[2] = MTT assay on oral epithelial normal cells; type: cell-based
Procedure, shortened: as §1

[3] = molecular target: T1, KSP ATPase (Homo sapiens, UniProt P52732); assay: Microtubule-activated KSP ATPase end-point assay; type: biochemical; conditions: read-out: KSP ATPase inhibition [%]
T1 sequence (P52732 1-1056): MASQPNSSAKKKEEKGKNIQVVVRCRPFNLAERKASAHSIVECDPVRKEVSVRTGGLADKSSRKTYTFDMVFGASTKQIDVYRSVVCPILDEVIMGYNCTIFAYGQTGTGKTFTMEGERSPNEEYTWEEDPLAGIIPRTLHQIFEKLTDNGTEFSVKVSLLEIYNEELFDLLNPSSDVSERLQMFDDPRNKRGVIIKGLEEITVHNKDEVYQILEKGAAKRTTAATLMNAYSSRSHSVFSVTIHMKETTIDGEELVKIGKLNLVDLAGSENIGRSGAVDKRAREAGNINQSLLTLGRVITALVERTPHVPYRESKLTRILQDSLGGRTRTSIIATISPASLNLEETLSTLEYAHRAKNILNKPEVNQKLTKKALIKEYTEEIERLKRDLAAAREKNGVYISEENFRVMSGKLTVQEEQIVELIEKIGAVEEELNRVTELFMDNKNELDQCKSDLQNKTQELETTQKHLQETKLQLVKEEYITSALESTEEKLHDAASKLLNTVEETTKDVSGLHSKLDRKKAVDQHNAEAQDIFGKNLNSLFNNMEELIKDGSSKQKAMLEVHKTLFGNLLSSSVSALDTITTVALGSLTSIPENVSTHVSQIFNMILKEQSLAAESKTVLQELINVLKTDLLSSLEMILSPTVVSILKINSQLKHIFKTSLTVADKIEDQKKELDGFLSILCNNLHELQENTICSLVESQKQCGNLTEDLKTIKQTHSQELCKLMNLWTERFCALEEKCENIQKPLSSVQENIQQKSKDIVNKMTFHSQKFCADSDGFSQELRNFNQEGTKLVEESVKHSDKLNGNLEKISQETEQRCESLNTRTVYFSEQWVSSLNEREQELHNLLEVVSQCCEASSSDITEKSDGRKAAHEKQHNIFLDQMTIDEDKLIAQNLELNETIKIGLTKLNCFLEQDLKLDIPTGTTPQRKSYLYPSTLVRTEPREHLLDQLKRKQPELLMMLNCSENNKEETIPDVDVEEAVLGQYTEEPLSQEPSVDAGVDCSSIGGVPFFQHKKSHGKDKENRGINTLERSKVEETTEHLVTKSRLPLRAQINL

[4] = molecular target: T1, KSP ATPase; assay: Microtubule-activated KSP ATPase kinetic assay; type: biochemical
[5] = molecular target: PI3Kδ (Homo sapiens, UniProt O00329); assay: PI3Kδ inhibition assay; type: biochemical
Chain of PI3Kδ (O00329 whole entry): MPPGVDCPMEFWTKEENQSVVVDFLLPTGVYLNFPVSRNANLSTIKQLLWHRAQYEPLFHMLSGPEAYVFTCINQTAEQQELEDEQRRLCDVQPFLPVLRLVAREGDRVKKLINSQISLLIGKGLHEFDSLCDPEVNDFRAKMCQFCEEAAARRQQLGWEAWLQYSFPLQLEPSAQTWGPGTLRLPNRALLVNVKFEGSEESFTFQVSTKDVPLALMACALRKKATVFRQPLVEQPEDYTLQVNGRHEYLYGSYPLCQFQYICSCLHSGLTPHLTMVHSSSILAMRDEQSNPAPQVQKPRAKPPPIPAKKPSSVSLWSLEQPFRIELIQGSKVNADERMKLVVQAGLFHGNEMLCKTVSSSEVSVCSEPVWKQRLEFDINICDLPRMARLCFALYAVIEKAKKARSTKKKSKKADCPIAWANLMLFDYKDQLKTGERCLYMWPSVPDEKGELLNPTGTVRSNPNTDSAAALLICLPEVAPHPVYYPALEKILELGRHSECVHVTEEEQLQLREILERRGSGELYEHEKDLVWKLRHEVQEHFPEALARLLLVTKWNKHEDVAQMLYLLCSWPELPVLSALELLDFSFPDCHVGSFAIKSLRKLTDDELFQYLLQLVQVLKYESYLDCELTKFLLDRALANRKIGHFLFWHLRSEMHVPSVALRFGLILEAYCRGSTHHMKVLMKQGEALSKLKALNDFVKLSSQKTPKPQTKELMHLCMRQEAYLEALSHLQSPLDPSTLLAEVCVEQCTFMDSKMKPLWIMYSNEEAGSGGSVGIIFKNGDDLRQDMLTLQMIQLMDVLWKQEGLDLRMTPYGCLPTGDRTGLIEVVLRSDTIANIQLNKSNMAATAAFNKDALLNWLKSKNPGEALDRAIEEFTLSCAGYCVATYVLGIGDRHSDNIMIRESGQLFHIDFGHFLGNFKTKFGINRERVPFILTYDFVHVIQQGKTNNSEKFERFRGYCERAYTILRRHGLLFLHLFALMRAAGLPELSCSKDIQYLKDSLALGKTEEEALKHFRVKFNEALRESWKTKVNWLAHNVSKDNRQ
Chain of PI3Kδ (P27986 whole entry partner): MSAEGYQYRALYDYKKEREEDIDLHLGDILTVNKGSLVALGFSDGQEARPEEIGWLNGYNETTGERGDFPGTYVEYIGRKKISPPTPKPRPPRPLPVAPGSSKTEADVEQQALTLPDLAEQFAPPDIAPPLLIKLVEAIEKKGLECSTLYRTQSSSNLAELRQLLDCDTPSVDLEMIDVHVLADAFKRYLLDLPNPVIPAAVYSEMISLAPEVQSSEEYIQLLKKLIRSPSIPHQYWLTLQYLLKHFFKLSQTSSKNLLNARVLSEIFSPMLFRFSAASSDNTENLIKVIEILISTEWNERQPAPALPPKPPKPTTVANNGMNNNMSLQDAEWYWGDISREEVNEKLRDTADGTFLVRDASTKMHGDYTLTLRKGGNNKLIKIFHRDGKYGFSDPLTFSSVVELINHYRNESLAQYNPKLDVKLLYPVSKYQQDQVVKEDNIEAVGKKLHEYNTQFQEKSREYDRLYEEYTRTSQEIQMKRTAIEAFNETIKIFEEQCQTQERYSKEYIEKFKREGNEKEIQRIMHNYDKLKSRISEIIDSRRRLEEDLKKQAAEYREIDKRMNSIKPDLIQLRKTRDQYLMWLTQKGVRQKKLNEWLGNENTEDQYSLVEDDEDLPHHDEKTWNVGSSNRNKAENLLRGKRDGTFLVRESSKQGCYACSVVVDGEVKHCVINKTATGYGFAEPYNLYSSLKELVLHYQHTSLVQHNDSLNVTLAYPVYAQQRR

[6] = test system: MDA-MB-231 cells; assay: Morphological study by inverted microscope; type: cell-based; conditions: 48 h
Procedure, shortened: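 MDA-MB-231 cells were grown in DMEM with 10% FBS and 1% streptomycin/penicillin at 37 °C, 5% CO2. They were treated with varying concentrations of test compound for 48 h and examined by inverted light microscopy. Phenotypic changes were scored as cell shrinkage, apoptotic body formation and membrane blebbing.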

[7] = test system: MDA-MB-231 cells; assay: Annexin V-FITC/PI flow cytometry; type: cell-based; conditions: MDA-MB-231, Annexin V-FITC & PI, post-treatment
Procedure, shortened: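 MDA-MB-231 cells were kept in DMEM with 10% FBS and 1% streptomycin/penicillin at 37 °C under 5% CO2. Cells were treated with the test compound for 48 h, with doxorubicin as the standard and untreated cells for comparison. Cells were then harvested, rinsed, suspended in PBS, stained with Annexin V-FITC/PI and held 20 min in the dark before flow cytometry. Early apoptosis was Annexin V+/PI−; late apoptosis was Annexin V+/PI+.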

[8] = test system: MDA-MB-231 cells; assay: DNA fragmentation by gel electrophoresis; type: cell-based; conditions: post-treatment
Procedure, shortened: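 MDA-MB-231 cells kept in DMEM with 10% FBS and 1% streptomycin/penicillin at 37 °C, 5% CO2. Genomic DNA was extracted with a commercial kit from cells before and after test compound treatment, and its quality was checked by nanodrop. DNA plus 1X loading dye was run on agarose gel, viewed under a UV transilluminator and imaged on a gel documentation system. Doxorubicin served as reference.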

[9] = test system: MDA-MB-231 cells; assay: qRT-PCR relative gene expression of P53, BAX and BCL-2; type: cell-based; conditions: MDA-MB-231, 48 h
Procedure, shortened: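 RNA was extracted from cells after 48 h of treatment with test compound, and its purity was checked by nanodrop. P53, BAX and BCL-2 expression was normalised to β-actin as the housekeeping gene. Treated and untreated cells were compared by ANOVA.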

[10] = MDA-MB-231, 24 h, read-out: IC50 after 24 h (µM)
[11] = MDA-MB-231, 24 h, read-out: IC50 after 24 h in µg/mL
[12] = MDA-MB-231, 48 h, read-out: IC50 after 48 h (µM)
[13] = MDA-MB-231, 48 h, read-out: IC50 after 48 h in µg/mL

Row | Structure (SMILES) | IC50 [1, 10] [µM] | IC50 [1, 11] [µg/mL] | IC50 [1, 12] [µM] | IC50 [1, 13] [µg/mL] | IC50 at 48 h [2] | inhibition at 2 µM [3] [%] | IC50 [4] [µM] | IC50 [5] [µM] | Morphological changes of treated cells [6] | Number of cells in the early and late apoptosis versus untreated cells [7] | DNA fragmentation [8] | Relative gene expression of BAX [9] | Relative gene expression of BCL-2 [9] | Relative gene expression of P53 [9]
1 | O=c1c2cc(Cl)ccc2nc(S)n1-c1ccc(F)cc1 [Compound 1, 6-Chloro-3-(4-fluorophenyl)-2-mercaptoquinazolin-4(3H)-one] | 44.3 | 13.6 ± 0.12 | 23.6 | 7.23 ± 0.15 | 80 µg/mL and 261 µM | – | – | – | – | – | – | – | – | –
2 | CCSc1nc2ccc(Cl)cc2c(=O)n1-c1ccc(F)cc1 [Compound 3a, 6-Chloro-2-(ethylthio)-3-(4-fluorophenyl)quinazolin-4(3H)-one] | 28.5 | 9.54 ± 0.11 | 14.5 | 4.86 ± 0.18 | 98.3 µg/mL and 294 µM | 88.3 ± 3.86 | 0.0887 ± 0.00316 | 0.0382 ± 0.00215 | cell shrinkage, apoptotic bodies formation, and membrane blebbing | significant increase | internucleosomal fragmentation was noticed | significant overexpression | downregulation | significant overexpression
3 | CC(C)=CCSc1nc2ccc(Cl)cc2c(=O)n1-c1ccc(F)cc1 [Compound 3b, 6-Chloro-3-(4-fluorophenyl)-2-((3-methylbut-2-en-1-yl)thio)quinazolin-4(3H)-one] | 47.5 | 17.8 ± 0.12 | 16.3 | 6.1 ± 0.1 | 98 µg/mL and 261 µM | 89.6 ± 3.42 | 0.0858 | 0.0323 ± 0.00218 | cell shrinkage, apoptotic bodies formation, and membrane blebbing | significant increase | internucleosomal fragmentation was noticed | significant overexpression | downregulation | significant overexpression
4 | CCOC(=O)CSc1nc2ccc(Cl)cc2c(=O)n1-c1ccc(F)cc1 [Compound 3c, Ethyl 2-((6-chloro-3-(4-fluorophenyl)-4-oxo-3,4-dihydroquinazolin-2-yl)thio)acetate] | 56 | 22 ± 0.13 | 17.8 | 7.01 ± 0.12 | 58.3 µg/mL and 148 µM | – | – | – | – | – | – | – | – | –
5 | O=c1c2cc(Cl)ccc2nc(SCc2cc(C(F)(F)F)cc(C(F)(F)F)c2)n1-c1ccc(F)cc1 [Compound 3g, 2-((3,5-Bis(trifluoromethyl)benzyl)thio)-6-chloro-3-(4-fluorophenyl)quinazolin-4(3H)-one] | 50.5 | 26.92 ± 0.09 | 38.1 | 20.3 ± 0.23 | 70.4 µg/mL and 132 µM | 90.5 ± 2.16 | 0.0774 | 0.0578 ± 0.00275 | – | – | – | – | – | –
6 | O=C(CSc1nc2ccc(Cl)cc2c(=O)n1-c1ccc(F)cc1)Nc1cccc2ccccc12 [Compound 3l, 2-((6-Chloro-3-(4-fluorophenyl)-4-oxo-3,4-dihydroquinazolin-2-yl)thio)-N-(naphthalen-1-yl)acetamide] | 26.9 | 13.18 ± 0.13 | 14.2 | 6.98 ± 0.12 | 79 µg/mL and 161 µM | – | – | – | – | – | – | – | – | –
7 | COc1cccc2c1C(=O)c1c(O)c3c(c(O)c1C2=O)C[C@@](O)(C(=O)CO)C[C@@H]3O[C@H]1C[C@H](N)[C@H](O)[C@H](C)O1 [Doxorubicin, reference compound] | – | – | 1.41 | 0.77 ± 0.14 | 40.5 µg/mL and 74.5 µM | – | – | – | – | – | – | – | – | –
8 | Cc1ccc(C(=O)N(CCCN)[C@@H](c2nc3cc(Cl)ccc3c(=O)n2Cc2ccccc2)C(C)C)cc1 [Ispinesib, reference compound] | – | – | – | – | – | 95.5 ± 2.24 | – | – | – | – | – | – | – | –

Continued, in another order:

Row | IC50 [1, 10] [µM] | IC50 [1, 11] [µg/mL] | IC50 [1, 12] [µM] | IC50 [1, 13] [µg/mL] | IC50 at 48 h [2] | inhibition at 2 µM [3] [%] | Structure (SMILES) | IC50 [4] [µM] | IC50 [5] [µM] | Morphological changes of treated cells [6] | Number of cells in the early and late apoptosis versus untreated cells [7] | DNA fragmentation [8] | Relative gene expression of BAX [9] | Relative gene expression of BCL-2 [9] | Relative gene expression of P53 [9]
9 | 21 | 9.05 ± 0.1 | 15.3 | 6.59 ± 0.09 | 65.4 µg/mL and 152 µM | – | O=c1c2cc(Cl)ccc2nc(SCc2ccc(Cl)cc2)n1-c1ccc(F)cc1 [Compound 3d, 6-Chloro-2-((4-chlorobenzyl)thio)-3-(4-fluorophenyl)quinazolin-4(3H)-one] | – | – | – | – | – | – | – | –
10 | 58.9 | 27.39 ± 0.1 | 37 | 17.19 ± 0.12 | 67.8 µg/mL and 146 µM | – | O=c1c2cc(Cl)ccc2nc(SCc2ccc(C(F)(F)F)cc2)n1-c1ccc(F)cc1 [Compound 3f, 6-Chloro-3-(4-fluorophenyl)-2-((4-(trifluoromethyl)benzyl)thio)quinazolin-4(3H)-one] | – | – | – | – | – | – | – | –
11 | 30.2 | 14.89 ± 0.11 | 16.5 | 8.14 ± 0.13 | 51.4 µg/mL and 104 µM | 92.6 ± 2.35 | O=c1c2cc(Cl)ccc2nc(SCc2ccc(Br)cc2F)n1-c1ccc(F)cc1 [Compound 3h, 2-((4-Bromo-2-fluorobenzyl)thio)-6-chloro-3-(4-fluorophenyl)quinazolin-4(3H)-one] | 0.0735 | 0.0538 ± 0.0031 | – | – | – | – | – | –
12 | 95.6 | 40.33 ± 0.11 | 62.8 | 26.49 ± 0.13 | 86.5 µg/mL and 205 µM | – | N#Cc1ccc(CSc2nc3ccc(Cl)cc3c(=O)n2-c2ccc(F)cc2)cc1 [Compound 3i, 4-(((6-Chloro-3-(4-fluorophenyl)-4-oxo-3,4-dihydroquinazolin-2-yl)thio)methyl)benzonitrile] | – | – | – | – | – | – | – | –
13 | 50.9 | 22.48 ± 0.12 | 31.6 | 13.96 ± 0.12 | 78.3 µg/mL and 177 µM | – | O=c1c2cc(Cl)ccc2nc(SCc2ccc([N+](=O)[O-])cc2)n1-c1ccc(F)cc1 [Compound 3j, 6-Chloro-3-(4-fluorophenyl)-2-((4-nitrobenzyl)thio)quinazolin-4(3H)-one] | – | – | – | – | – | – | – | –
14 | 38 | 17.71 ± 0.14 | 18.4 | 8.57 ± 0.1 | 80.5 µg/mL and 173 µM | – | O=C1c2ccccc2C(=O)N1CSc1nc2ccc(Cl)cc2c(=O)n1-c1ccc(F)cc1 [Compound 3k, 2-(((6-Chloro-3-(4-fluorophenyl)-4-oxo-3,4-dihydroquinazolin-2-yl)thio)methyl)isoindoline-1,3-dione] | – | – | – | – | – | – | – | –
